Measurements as given in ChEMBL document CHEMBL5303300, “EUbOPEN Chemogenomics Library - Multiplex” (2023).
Values joined by “and” are separate entries in the source; they are usually repeats but may differ in a detail not shown here. Identical values can stand only once.

Tested on: Fibroblast
Experiment: Multiplex assay against human fibroblast
Assay type: toxicity, cell-based
Conditions: number of replicates 2
In short: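 Live cells were stained at seeding with Hoechst33342, BioTracker Green Microtubule Cytoskeleton Dye, MitoTracker Red and Annexin V Alexa Fluor 680. Following compound addition, they were imaged on a CQ1 microscope at 37°C and 5% CO2 and gated by CellPathfinder machine learning into Hoechst high-intensity objects or normal cells, with normal cells split into healthy, pyknosed or fragmented nuclei and pyknosed cells into mitotic or apoptotic. Tubulin, mitochondrial-mass and membrane-permeability phenotypes are per cents of healthy-nucleus cells.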

[1] = 12 h, 1 µM, compound concentration 1 uM
[2] = 12 h, 10 µM, compound concentration 10 uM
[3] = 24 h, 1 µM, compound concentration 1 uM
[4] = 24 h, 10 µM, compound concentration 10 uM
[5] = 48 h, 1 µM, compound concentration 1 uM
[6] = 48 h, 10 µM, compound concentration 10 uM

CN(C)CCN(Cc1ccc(-c2ccc(CNCCc3ccccc3)cc2)cc1)C(=O)CCC1CCCC1.Cl.Cl
Population Apoptotic (%) [1]: 25% and 30% | Population Fragmented Nuclei (%) [1]: 20% and 26% | Population Healthy Nuclei (%) [1]: 56% and 57% | Population Hoechst High Intensity Objects (%) [1]: 0% | Population Membrane Permeable-Phenotype (%) [1]: 3% and 4% | Population Mitochondria Different-Phenotype (%) [1]: 11% and 14% | Population Mitotic Cells (%) [1]: 74% and 69% | Population Normal (%) [1]: 100% and 99% | Population Pyknosed Nuclei (%) [1]: 22% and 16% | Population Tubulin-Different-Phenotype (%) [1]: 68% and 55% | Total Cell Count [1]: 254 and 325 | Population Apoptotic (%) [2]: 84% and 86% | Population Fragmented Nuclei (%) [2]: 4% and 8% | Population Healthy Nuclei (%) [2]: 3% and 1% | Population Hoechst High Intensity Objects (%) [2]: 2% and 0% | Population Mitotic Cells (%) [2]: 15% and 13% | Population Normal (%) [2]: 97% and 99% | Population Pyknosed Nuclei (%) [2]: 92% and 90% | Population Tubulin-Different-Phenotype (%) [2]: 50% and 100% | Total Cell Count [2]: 199 and 160 | Population Apoptotic (%) [3]: 55% and 66% | Population Fragmented Nuclei (%) [3]: 13% and 19% | Population Healthy Nuclei (%) [3]: 67% and 68% | Population Hoechst High Intensity Objects (%) [3]: 0% | Population Membrane Permeable-Phenotype (%) [3]: 3% and 1% | Population Mitochondria Different-Phenotype (%) [3]: 23% and 29% | Population Mitotic Cells (%) [3]: 44% and 33% | Population Normal (%) [3]: 99% | Population Pyknosed Nuclei (%) [3]: 18% and 11% | Population Tubulin-Different-Phenotype (%) [3]: 72% and 60% | Total Cell Count [3]: 239 and 294 | Population Apoptotic (%) [4]: 87% and 90% | Population Fragmented Nuclei (%) [4]: 6% and 12% | Population Healthy Nuclei (%) [4]: 1% | Population Hoechst High Intensity Objects (%) [4]: 1% | Population Membrane Permeable-Phenotype (%) [4]: 33% | Population Mitotic Cells (%) [4]: 12% and 9% | Population Normal (%) [4]: 98% | Population Pyknosed Nuclei (%) [4]: 92% and 85% | Total Cell Count [4]: 199 and 156 | Population Apoptotic (%) [5]: 86% and 65% | Population Fragmented Nuclei (%) [5]: 19% and 27% | Population Healthy Nuclei (%) [5]: 74% and 66% | Population Hoechst High Intensity Objects (%) [5]: 0% | Population Membrane Permeable-Phenotype (%) [5]: 1% | Population Mitochondria Different-Phenotype (%) [5]: 9% and 11% | Population Mitotic Cells (%) [5]: 13% and 35% | Population Normal (%) [5]: 100% | Population Pyknosed Nuclei (%) [5]: 5% and 6% | Population Tubulin-Different-Phenotype (%) [5]: 41% and 38% | Total Cell Count [5]: 255 and 321 | Population Apoptotic (%) [6]: 83% and 93% | Population Fragmented Nuclei (%) [6]: 12% and 22% | Population Healthy Nuclei (%) [6]: 6% and 13% | Population Hoechst High Intensity Objects (%) [6]: 0% | Population Membrane Permeable-Phenotype (%) [6]: 8% and 14% | Population Mitochondria Different-Phenotype (%) [6]: 41% and 19% | Population Mitotic Cells (%) [6]: 16% and 7% | Population Normal (%) [6]: 100% | Population Pyknosed Nuclei (%) [6]: 81% and 63% | Population Tubulin-Different-Phenotype (%) [6]: 50% and 76% | Total Cell Count [6]: 200 and 157

CN[C@@H]1CC[C@@H](c2ccc(Cl)c(Cl)c2)c2ccccc21.Cl
Population Apoptotic (%) [1]: 43% and 37% | Population Fragmented Nuclei (%) [1]: 14% and 18% | Population Healthy Nuclei (%) [1]: 55% and 62% | Population Hoechst High Intensity Objects (%) [1]: 0% | Population Membrane Permeable-Phenotype (%) [1]: 12% and 9% | Population Mitochondria Different-Phenotype (%) [1]: 2% and 0% | Population Mitotic Cells (%) [1]: 56% and 62% | Population Normal (%) [1]: 100% and 99% | Population Pyknosed Nuclei (%) [1]: 29% and 19% | Population Tubulin-Different-Phenotype (%) [1]: 37% and 20% | Total Cell Count [1]: 194 | Population Apoptotic (%) [2]: 28% and 53% | Population Fragmented Nuclei (%) [2]: 17% and 15% | Population Healthy Nuclei (%) [2]: 56% and 55% | Population Hoechst High Intensity Objects (%) [2]: 0% | Population Membrane Permeable-Phenotype (%) [2]: 11% and 8% | Population Mitochondria Different-Phenotype (%) [2]: 10% and 14% | Population Mitotic Cells (%) [2]: 71% and 46% | Population Normal (%) [2]: 100% and 99% | Population Pyknosed Nuclei (%) [2]: 26% and 28% | Population Tubulin-Different-Phenotype (%) [2]: 82% and 77% | Population Apoptotic (%) [3]: 43% and 40% | Population Fragmented Nuclei (%) [3]: 16% and 17% | Population Healthy Nuclei (%) [3]: 57% and 65% | Population Hoechst High Intensity Objects (%) [3]: 0% and 1% | Population Membrane Permeable-Phenotype (%) [3]: 8% and 2% | Population Mitochondria Different-Phenotype (%) [3]: 1% and 4% | Population Mitotic Cells (%) [3]: 56% and 60% | Population Normal (%) [3]: 99% and 98% | Population Pyknosed Nuclei (%) [3]: 25% and 16% | Population Tubulin-Different-Phenotype (%) [3]: 39% and 19% | Population Apoptotic (%) [4]: 53% and 65% | Population Fragmented Nuclei (%) [4]: 13% and 15% | Population Healthy Nuclei (%) [4]: 56% and 53% | Population Hoechst High Intensity Objects (%) [4]: 0% | Population Membrane Permeable-Phenotype (%) [4]: 7% and 5% | Population Mitochondria Different-Phenotype (%) [4]: 29% and 49% | Population Mitotic Cells (%) [4]: 46% and 34% | Population Normal (%) [4]: 100% and 99% | Population Pyknosed Nuclei (%) [4]: 30% and 32% | Population Tubulin-Different-Phenotype (%) [4]: 89% and 88% | Total Cell Count [4]: 212 and 201 | Population Apoptotic (%) [5]: 78% and 55% | Population Fragmented Nuclei (%) [5]: 21% and 22% | Population Healthy Nuclei (%) [5]: 60% and 64% | Population Hoechst High Intensity Objects (%) [5]: 0% | Population Membrane Permeable-Phenotype (%) [5]: 2% and 3% | Population Mitochondria Different-Phenotype (%) [5]: 0% | Population Mitotic Cells (%) [5]: 21% and 44% | Population Normal (%) [5]: 99% | Population Pyknosed Nuclei (%) [5]: 17% and 12% | Population Apoptotic (%) [6]: 75% and 88% | Population Fragmented Nuclei (%) [6]: 12% and 14% | Population Healthy Nuclei (%) [6]: 66% and 51% | Population Hoechst High Intensity Objects (%) [6]: 1% and 0% | Population Membrane Permeable-Phenotype (%) [6]: 11% and 1% | Population Mitochondria Different-Phenotype (%) [6]: 40% and 47% | Population Mitotic Cells (%) [6]: 24% and 11% | Population Normal (%) [6]: 98% and 100% | Population Pyknosed Nuclei (%) [6]: 21% and 34% | Population Tubulin-Different-Phenotype (%) [6]: 84% and 69% | Total Cell Count [6]: 196
